In ChEMBL document CHEMBL1129428 (J Med Chem, 1996):

Legend:
Mus musculus [1] = test: Compound was tested for toxicity after intraperitoneal injection into mice by using toxicity screen test after 4 hr; type: organism-based; conditions: in vivo, ip
How it was run: (§1)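 Mice injected intraperitoneally at 30, 100 and 300 mg/kg and examined 0.5 and 4 h afterwards. Each entry is the minimum dose giving activity (MES protection, scPTZ protection, or rotorod failure for neurotoxicity) in half or more of the mice. Activity is called absent if nothing occurs at 300 mg/kg.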

Mus musculus [2] = test: Toxicity after intraperitoneal injection into mice by using toxicity screen test after 0.5 hr; type: organism-based; conditions: in vivo, ip; how it was run: as §1
Mus musculus [3] = test: Anticonvulsant activity after intraperitoneal injection into mice by using MES screen test after 0.5 hr; type: functional
Mus musculus [4] = test: Compound was tested for anticonvulsant activity after intraperitoneal injection into mice by using scPTZ screen test after 1 hr; type: functional; conditions: ip
How it was run: (§2)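 Quantitative intraperitoneal mouse testing in the MES, scPTZ or rotorod neurotoxicity screens at the peak time given for each compound (0.25–2 h). ED50 or TD50 reported in mg/kg with 95% CI and slope (SE).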

Mus musculus [5] = test: Anticonvulsant activity after intraperitoneal injection into mice measured in a maximal electroshock scree (MES) screen; type: functional
Mus musculus [6] = test: Compound was tested for anticonvulsant activity after intraperitoneal injection into mice by using MES screen test after 1 hr; type: functional; conditions: ip; how it was run: as §2
Rattus norvegicus [7] = test: Compound was tested for anticonvulsant activity after Oral Administration into Rats by using MES screen test after 4h,dose 12.5 mg/kg; number of rats out of four which were protected; type: functional
How it was run: (§3)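 Rats received the compound orally. […] Rats were tested in the MES screen at 0.25, 0.5, 1, 2 and 4 h. Each value is the number of rats protected out of 4. The test followed NINDS procedures.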

[8] = Compound was tested for toxicity after intraperitoneal injection into mice by using neurotoxicity screen test after 2 hr; type: organism-based; conditions: mouse, in vivo, ip; how it was run: as §2
Rattus norvegicus [9] = test: Compound was tested for anticonvulsant activity after Oral Administration into Rats by using MES screen test after 2h,dose 12.5 mg/kg; number of rats out of four which were protected; type: functional; how it was run: as §3
Rattus norvegicus [10] = test: Compound was tested for anticonvulsant activity after Oral Administration into Rats by using MES screen test after 0.25h,dose 12.5 mg/kg; number of rats out of four which were protected; type: functional; how it was run: as §3
Rattus norvegicus [11] = test: Compound was tested for anticonvulsant activity after Oral Administration into rat by using MES screen test after 2 hr; type: functional
How it was run: (§4)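 Rats dosed orally, typically at 50 mg/kg first, then mostly 12.5 mg/kg (some compounds at 30 mg/kg), and tested by maximal electroshock. Four rats per compound, scored at 0.25, 0.5, 1, 2 and 4 h as the number of rats protected out of 4.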

Mus musculus [12] = test: Anticonvulsant activity after intraperitoneal injection into mice by using scPTZ screen after 0.5 hr; type: functional
Rattus norvegicus [13] = test: Compound was tested for anticonvulsant activity after Oral Administration into Rats by using MES screen test after 1h,dose 12.5 mg/kg; number of rats out of four which were protected; type: functional; how it was run: as §3
Rattus norvegicus [14] = test: Anticonvulsant activity after oral administration into rats; type: functional; set-up: concentration or dose not given beside the values
[15] = Compound was tested for toxicity after oral administration in rat by using neurotoxicity screen test after 4 hr; type: organism-based; conditions: in vivo
How it was run: (§5)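 Rat neurotoxicity after oral dosing, observed at 0.25, 0.5, 1, 2, 4, 6, 8 and 24 h (8 h omitted for one compound).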

[16] = Partition coefficient (logP); type: physicochemical; conditions: octanol/water
How it was run: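 Partition between 1-octanol and buffer at pH 7.4, with solutions prepared in 1-octanol before buffer is added. Quantified by UV, using λmax and ε values measured in 1-octanol.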

Mus musculus [17] = test: Anticonvulsant activity after intraperitoneal injection into mice by using MES screen test after 0.25 hr; type: functional
Mus musculus [18] = test: Compound was tested for anticonvulsant activity after intraperitoneal injection into mice by using scPTZ screen test after 0.25 hr; type: functional; conditions: ip; how it was run: as §2
Mus musculus [19] = test: Anticonvulsant activity after intraperitoneal injection into mice by using scPTZ screen test after 4 hr; type: functional
Rattus norvegicus [20] = test: Compound was tested for anticonvulsant activity after Oral Administration into Rats by using MES screen test after 2h,dose 50 mg/kg; number of rats out of four which were protected; type: functional; how it was run: as §3
Rattus norvegicus [21] = test: Compound was tested for anticonvulsant activity after Oral Administration into Rats by using MES screen test after 0.5h,dose 50 mg/kg; No activity was demonstarted; type: functional, organism-based; set-up: dose 50 mg/kg; how it was run: as §3
Rattus norvegicus [22] = test: Compound was tested for anticonvulsant activity after Oral Administration into Rats by using MES screen test after 4h,dose 50 mg/kg; number of rats out of four which were protected; type: functional; how it was run: as §3
Rattus norvegicus [23] = test: Compound was tested for anticonvulsant activity after Oral Administration into Rats by using MES screen test after 1h,dose 50 mg/kg; number of rats out of four which were protected; type: functional; how it was run: as §3
Rattus norvegicus [24] = test: Compound was tested for anticonvulsant activity after Oral Administration into Rats by using MES screen test after 0.25h,dose 50 mg/kg; No activity was demonstarted; type: functional, organism-based; set-up: dose 50 mg/kg; how it was run: as §3
Rattus norvegicus [25] = test: Compound was tested for anticonvulsant activity after Oral Administration into rat by using MES screen test after 4 hr; type: functional; how it was run: as §4
[26] = Protection index = TD50/ED50 (MES); conditions: mouse, in vivo; read-out: PI
Mus musculus [27] = test: Compound was tested for anticonvulsant activity after intraperitoneal injection into mice by using MES screen test after 4 hr; type: functional; conditions: ip; how it was run: as §1
Rattus norvegicus [28] = test: Compound was tested for anticonvulsant activity after Oral Administration into Rats by using MES screen test after 0.25h,dose 12.5 mg/kg; No activity was demonstarted; type: functional, organism-based; set-up: dose 12.5 mg/kg; how it was run: as §3
[29] = Compound was tested for toxicity after intraperitoneal injection into mice by using neurotoxicity screen test after 4 hr; type: organism-based; conditions: mouse, in vivo, ip; how it was run: as §1
Rattus norvegicus [30] = test: Compound was tested for anticonvulsant activity after Oral Administration into Rats by using MES screen test after 0.5h,dose 50 mg/kg; number of rats out of four which were protected; type: functional; how it was run: as §3
[31] = Compound was tested for […] after intraperitoneal injection into mice by using neurotoxicity screen test after 2 hr; type: organism-based; conditions: mouse, in vivo, ip; how it was run: as §2
Rattus norvegicus [32] = test: Compound was tested for anticonvulsant activity after Oral Administration into Rats by using MES screen test after 0.25h,dose 50 mg/kg; number of rats out of four which were protected; type: functional; how it was run: as §3
Mus musculus [33] = test: Compound was tested for anticonvulsant activity after intraperitoneal injection into mice by using scPTZ screen test after 0.5 hr; type: functional; conditions: ip; how it was run: as §1
[34] = Protection index = TD50/ED50; type: ADME; conditions: read-out: PI
[35] = Compound was tested for toxicity after oral administration in rat by using neurotoxicity screen test after 0.25-24 hr; type: organism-based; conditions: in vivo; how it was run: as §5

Structure (SMILES) | Dose (Mus musculus [1]) [mg/kg] | Dose (Mus musculus [2]) [mg/kg] | Dose (Mus musculus [3]) [mg/kg] | Dose (Mus musculus [5]) [mg/kg] | ED50 (Mus musculus [6]) [mg/kg] | Activity (Rattus norvegicus [7]) | Activity (Rattus norvegicus [9]) | Dose (Mus musculus [12]) [mg/kg] | Activity (Rattus norvegicus [13]) | Activity (Rattus norvegicus [14]) | logP [16] | Dose (Mus musculus [19]) [mg/kg] | Activity (Rattus norvegicus [20]) | Activity (Rattus norvegicus [22]) | Activity (Rattus norvegicus [23]) | ED50 (Rattus norvegicus [25]) [mg/kg] | further results
NC(=O)N/N=C/c1ccc(Sc2ccc(F)cc2)cc1 | 100 | 300 | 30 | 30 | 12.4 | 4 | 4 | 30 | 4 | 3 | 2.8 | – | – | – | – | – | ED50 (Mus musculus [4]): > 120 mg/kg; TD50 at 2 h [8]: 88 mg/kg; Activity (Rattus norvegicus [10]): 1; ED50 (Rattus norvegicus [11]): 4.98 mg/kg; TD50 at 4 h [15]: 183 mg/kg
NC(=O)N1c2ccccc2C=Cc2ccccc21 [CARBAMAZEPINE] | 300 | 100 | 30 | 100 | – | – | – | 100 | – | – | 2.2 | 300 | – | – | – | – | ED50 (Mus musculus [17]): 9.85 mg/kg; ED50 (Mus musculus [18]): > 50 mg/kg
NC(=O)N/N=C\c1ccccc1Oc1ccccc1 | – | – | – | – | – | – | – | – | – | – | – | – | 1 | 1 | 2 | – | Activity (Rattus norvegicus [21]): No activity; Activity (Rattus norvegicus [24]): No activity
CC/C(=N/NC(N)=O)c1ccc(Oc2ccc(Br)cc2)cc1 | 100 | 300 | 30 | 30 | – | 4 | 4 | 100 | 4 | 2 | – | – | – | – | – | 4.39 | selectivity ratio [26]: 7.82; ED50 (Mus musculus [27]): 6.71 mg/kg; Activity (Rattus norvegicus [28]): No activity; TD50 at 4 h [29]: 52.5 mg/kg
NC(=O)N/N=C/c1ccc(Oc2ccc(F)c(F)c2)cc1 | – | – | 100 | 30 | 14.5 | – | – | 30 | – | – | 2.76 | 300 | 4 | 4 | 4 | 2.37 | Activity (Rattus norvegicus [30]): 4; TD50 at 2 h [31]: 94.8 mg/kg; Activity (Rattus norvegicus [32]): 2; ED50 (Mus musculus [33]): 72.8 mg/kg; selectivity ratio [34]: 1.3; TD50 [35]: > 500 mg/kg
